# Bioassay records: PubChem, several laboratories
# Autophagy mod: modulators of autophagy; 190,000 tested, 0.98% active; MEF GFP-LC3 puncta imaging; test concentration mostly 10 µM; calls only at 10 µM (by protocol); AID 463193;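 active = percentage of spot-positive cells more than 3 SD above its plate mean, without a fluorescence outlier flag or 80% toxicity; inconclusive = no clear call, values can overlap the other calls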;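 note: spot-positive cell cutoff set from DMSO-treated cells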
# Dynein cargo inh: blocks dynein driven cargo transport along microtubules | 3617.4 mouse cells, GR-EGFP nuclear translocation imaging; test concentration mostly 20 µM; stimulated with dexamethasone, 1 µM; active compounds read low | z-score, hits read low | 220,000 tested, 0.47% active | AID 1381;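 active = plate z-score of nuclear minus cytoplasmic receptor signal below a set negative limit, without overly bright fluorescence or cell loss, cut at about -3.5 in these data, passing the limit was not always enough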;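 note: z-score of nuclear minus cytoplasmic ring GR-EGFP intensity difference per well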
#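 Also added – dexamethasone, 1.0 µM final · Buffer or medium – tet-free, stripped-serum medium · Schedule – induction 48 h, compound 1 h, agonist 30 min · Detection – formaldehyde fixation, Hoechst nuclear stain, 10x automated fluorescence imaging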
# PERK inh: blocks human PERK kinase | Q9NZJ5 | CHO PERK-DD fusion, SEAP luminescence translation reporter | inhibition, % at 5.6 µM | 220,000 tested, 0.17% active;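 active = inhibition above the mean inhibition of all tested compounds plus 3 SD, set separately per screening campaign, cut at about 2.9% in these data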;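 note: PERK kinase domain activated by AP20187 dimerizer at 100 nM; 0% = DMSO with dimerizer and 100% = rapamycin at 8.4 µM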
# Target sequence (Q9NZJ5 whole entry, looked up, the tested form may be a part): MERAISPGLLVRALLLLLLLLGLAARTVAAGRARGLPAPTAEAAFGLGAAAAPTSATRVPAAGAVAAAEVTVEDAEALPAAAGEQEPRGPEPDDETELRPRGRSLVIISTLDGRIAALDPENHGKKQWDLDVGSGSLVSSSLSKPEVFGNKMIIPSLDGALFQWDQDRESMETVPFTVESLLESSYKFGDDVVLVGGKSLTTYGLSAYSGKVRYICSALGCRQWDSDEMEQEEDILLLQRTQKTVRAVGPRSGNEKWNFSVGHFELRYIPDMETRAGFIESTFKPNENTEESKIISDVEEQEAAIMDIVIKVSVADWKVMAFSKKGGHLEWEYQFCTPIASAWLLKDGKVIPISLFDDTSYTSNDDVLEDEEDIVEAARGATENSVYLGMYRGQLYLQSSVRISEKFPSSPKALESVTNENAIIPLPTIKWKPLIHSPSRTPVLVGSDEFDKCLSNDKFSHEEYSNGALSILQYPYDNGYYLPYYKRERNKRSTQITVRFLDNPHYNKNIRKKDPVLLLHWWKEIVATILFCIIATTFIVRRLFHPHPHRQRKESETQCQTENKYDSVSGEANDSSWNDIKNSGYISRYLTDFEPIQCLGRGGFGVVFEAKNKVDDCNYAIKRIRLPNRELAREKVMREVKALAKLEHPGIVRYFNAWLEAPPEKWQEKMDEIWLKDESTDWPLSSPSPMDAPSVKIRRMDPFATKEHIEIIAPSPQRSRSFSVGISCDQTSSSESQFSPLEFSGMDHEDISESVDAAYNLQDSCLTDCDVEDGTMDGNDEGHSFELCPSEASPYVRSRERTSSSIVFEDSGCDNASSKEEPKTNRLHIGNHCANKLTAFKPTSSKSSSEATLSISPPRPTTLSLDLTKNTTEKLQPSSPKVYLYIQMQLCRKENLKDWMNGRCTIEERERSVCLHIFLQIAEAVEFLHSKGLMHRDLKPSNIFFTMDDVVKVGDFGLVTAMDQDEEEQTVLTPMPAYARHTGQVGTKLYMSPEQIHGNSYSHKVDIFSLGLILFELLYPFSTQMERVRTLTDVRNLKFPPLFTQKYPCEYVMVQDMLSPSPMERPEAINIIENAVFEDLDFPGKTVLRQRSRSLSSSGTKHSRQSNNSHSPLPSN
# INS promoter inh: TRM-6 insulin promoter activity inhibition | inhibition, % at 2 µM | 130,000 tested, 0.9% active | TRM-6 cells (human fetal islet line), insulin promoter-eGFP reporter, imaging; reporter expression induced with tamoxifen;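 active = inhibition above the mean plus 3 SD, with well images judged a real hit on visual review, cut at about 60% in these data, passing the limit was not always enough; inconclusive = inhibition over the cutoff but images rejected on review; inactive = inhibition not above the cutoff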
# Ins promoter up: MIN6 insulin promoter up-regulation | MIN6 insulin promoter-GFP reporter, high-content imaging; active compounds read high | z-score at 5 µM | 190,000 tested, 0.3% active | AID 1625;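 active = z-score above 3 at 5 µM with at least 500 cells counted in the well; inconclusive = wells under 500 cells, flagged as cytotoxic or low count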
# Numbers without * were called inactive; i = inactive; ? = inconclusive; . = not tested or not shown; + = active, no number. Only some compounds are listed: those with a hit (about 2.1% of all), similar ones and a draw of the others.
SMILES,Autophagy mod,Dynein cargo inh,PERK inh,INS promoter inh,Ins promoter up
O=C(CSc1nc2ccccc2c(=O)n1CCCN1CCOCC1)Nc1ccc2c(c1)OCO2,i,-0.31,-1,.,.
Brc1ccc(-c2ccc(/C=N/Nc3nncc(-c4ccccc4)n3)o2)cc1,+,0.11,-1,-19,-0.33
COc1ccccc1NC(=S)N1CCN(C(=O)C2CCCO2)CC1 (stereo not given),i,-0.8,1,.,0.86
COc1ccc(Cn2c(C)nnc2-c2cnn(C)c2N)cc1,i,-0.74,1,53,1.9
Nc1ccccc1C(=O)N1CCCC1,i,-0.12,3.1*,.,0.27
CC(C)CC(=O)NC(=S)Nc1ccc(S(=O)(=O)Nc2nccs2)cc1,+,-0.25,1,-12,-0.08
COc1ccc(N2C(=O)CCC(C(=O)N3CCN(c4ccccn4)CC3)C2c2ccc(F)cc2)cc1 (stereo not given),i,-0.91,0,.,-0.39
NS(=O)(=O)c1cccc(NC(=O)CSc2nc3ccccc3c(=O)n2CCCN2CCOCC2)c1,+,-0.31,2,21,0.17
COc1cccc(/C=C2/CN(C)CC3=C2OC(N)=C(C#N)C3c2cccc(OC)c2)c1 (stereo not given),i,-0.9,0,-7,.
Cc1cccc(-n2c(=O)[nH]c3c(C(N)=O)nc(CC(C)C)nc32)c1,i,-0.039,2,82*,0.61
COc1ccc(-n2c(CN3CCN(c4ccccn4)CC3)nc3ccc([N+](=O)[O-])cc3c2=O)c(OC)c1,i,-1.1,0,.,0.43
Cn1c(=O)n(-c2ccc(Cl)cc2)c(=O)c2c3c(sc21)COC(C)(C)C3,i,1.4,1,30,-0.21
CC1CCN(CCCNC(=O)c2ccc(Cn3c(=S)[nH]c4ccc(Br)cc4c3=O)cc2)CC1,i,0.66,0,.,.
CC(/C=N/NC(=O)c1n[nH]c2c1CCC2)=C\c1ccccc1,+,0.55,0,-58,-0.97
NC(=O)[C@@H]1CCCCNc2c(I)cc([N+](=O)[O-])cc2C(=O)N[C@@H](CCC(=O)O)C(=O)N[C@@H](CO)C(=O)N1,i,0.24,0,60*,0.1
O=c1c2c3c(sc2nc2n1CCC2)CCC3,i,0.26,-2,-75,0.44
Nc1c(-c2ccccc2)cnn1-c1ccc(C(=O)O)cc1,i,0.11,0,-31,-0.08
Nc1cc(=O)[nH]c(N2CCN(c3ccccc3)CC2)n1,+,1.5,0,.,-0.44
COc1cc(C(=O)N/N=C/c2ccc(OC)c(CN3CCN(c4ccc(F)cc4)CC3)c2)ccc1O,i,0.25,0,.,0.05
CN(C)c1ccc(C(=O)/C=C/c2ccc(Br)cc2)cc1,i,2.1,2,12,-0.01
Cc1cccc(NC(=O)c2cnc3ccccn3c2=O)c1,i,-0.94,3.1*,60,-0.4
CCOC(=O)c1c(N2CCCCC2)c2ccccc2[nH]c1=O,i,0.25,0,66*,0.26
Nc1nc(CN2CCN(c3ccccc3F)CC2)nc(Nc2ccc3c(c2)OCCO3)n1,i,1.2,-1,0,-0.95
CC(C)=CCC/C(C)=C/CC(C)(C)CNCCN1CCNCC1,i,i,0,-36,-0.26
COc1cccc(C(=O)/C=C/c2ccc(N3CCCCC3)c([N+](=O)[O-])c2)c1,i,-0.56,0,.,.
SMILES,Autophagy mod,Dynein cargo inh,PERK inh,INS promoter inh,Ins promoter up
Cc1ccccc1Cn1cc(NC(=O)CCCn2nc([N+](=O)[O-])cc2C)cn1,i,-1,-1,.,-0.9
Cc1ccc(C)c(SCC(=O)NC(=O)Nc2ccc3c(c2)OCCO3)c1,i,-0.49,2,80*,.
Cc1cc(C(=O)Nc2ccc3[nH]ccc3c2)no1,.,0.45,1,.,-0.01
COc1ccc2nc(NC(=O)CSc3nnc(N)s3)sc2c1,i,0.4,1,.,0.01
Cc1ccccc1C(=O)c1cccn1CC(=O)NCCN1CCN(c2cccc(C)c2C)CC1,+,3.5,-2,-53,-1.2
COc1ccc(NC(=O)CSc2nc(-c3ccc(C)cc3)cc(C(F)(F)F)c2C#N)cc1,i,0.62,2,.,0.08
Nc1cccc(-c2nc3ccccc3[nH]2)c1,i,-1.1,0,75*,.
O=C1CC(Sc2ncccn2)C(=O)N1c1ccccc1 (stereo not given),i,-1.1,1,29,0.3
Cc1sc2c(c1C)c(=O)n(-c1cccc(C(F)(F)F)c1)c(=O)n2CC(=O)NCc1ccco1,i,0.0098,-2,69*,.
CCOC(=O)c1nc(C)n(-c2cc(OC)c(Cl)cc2Cl)n1,i,-0.077,0,14,0.76
COc1cccc(CN2C(=O)C3CCCN3c3ccc(S(=O)(=O)N4CCOCC4)cc32)c1 (stereo not given),i,0.13,-1,0,-0.54
S=C(Nc1ccccc1Cl)N(CCN1CCCCC1)Cc1ccco1,i,0.037,0,-31,-0.6
Cc1ccc(SCC(=O)Nc2ccc(S(N)(=O)=O)cc2)cc1,i,0.35,1,9,0.92
CSc1ccccc1NC(=O)COc1ccccc1Cl,i,-0.6,0,-21,0.15
CC1C2NC(=O)N(Cc3ccccc3)C1(C)Oc1ccccc12 (stereo not given),i,-0.6,1,.,-0.48
c1ccc2c(c1)ncn2-c1ccc(-c2ccnc3ncnn23)cc1,+,0.62,1,.,-0.39
CCOc1ccc(OCC(=O)Nc2ccc(OC)cc2[N+](=O)[O-])cc1,i,-0.23,1,.,0.45
COc1cccc(NC(=S)/C(=C(\[O-])c2ccc(C)c([N+](=O)[O-])c2)[n+]2ccccc2)c1,i,0.88,1,77*,-0.14
CCCCN(CC)C(=O)Cn1c(=O)sc2ccccc21,i,-0.96,0,-250,-1.4
CCOc1ccc2nc(N3C(=O)/C(=C/c4ccccc4)NC3=S)sc2c1,+,-0.43,1,.,-0.58
COc1cc2c(cc1OC)C1=CC(=O)C(=O)N1C(C)(C)C2,+,-0.92,-1,.,.
CSc1nc(O)c(C2OC(=O)c3ccccc32)c(=O)[nH]1 (stereo not given),i,0.57,2.9*,36,.
CCCc1ccc(OCc2ccccc2)c2c(=O)cc(C(=O)OCC)oc12,.,-0.57,3.1*,.,0.12
O=C(CNCCc1ccccc1)N1CCc2ccccc2C1,i,-0.58,0,-33,-1.1
Clc1ccc(C2=C3CCCCn4c(-c5ccccc5)c[n+](c43)C2)cc1,+,-2.8,0,-8,.
O=C(c1ccccc1)c1ccccc1C(=O)N1CCOCC1,i,-0.068,2,90*,-0.84
Cc1ccc(S(=O)(=O)N2CCOCC2)cc1NC(=O)COC(=O)c1cc(=O)c2ccccc2o1,+,0.25,0,46,0.4
CCCCCCNC(=O)C(C#N)c1nc2ccccc2nc1N1CCCC1 (stereo not given),+,0.9,-1,.,-0.15
O=C(Nc1cc(S(=O)(=O)N2CCCCC2)ccc1O)c1ccccc1NS(=O)(=O)c1ccc(F)cc1,i,-0.6,0,-43,-0.6
